Screens (PubChem BioAssay)
UBC13 polyUb: inhibitors of human UBC13 polyubiquitin chain formation; P61088; TR-FRET; inhibition, % at 20 µM; hit rate 0.47% among 330,000; AID 485273; in the data active means inhibition above about 45%, passing the limit was not always enough; inconclusive means no clear call, values can overlap the other calls
UPR XBP1 act: activators of adaptive arm of unfolded protein response (XBP1); activation, % at 20 µM; CHO-XBP1 luciferase reporter, IRE1-XBP1 UPR activation, luminescence; percent of tunicamycin response, DMSO as zero; hit rate 0.33% among 330,000;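 active means versus positive control, 20 µM dose yields 30% or more activation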
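Material: CHO cell line with stable XBP1 luciferase reporter; schedule: 16-18 h cell attachment at 37 °C, then 6 h compound exposure; signal: glow luminescence from Steady-Glo reagent; medium: serum-containing F12 medium, 10% FBS; benchmarks: tunicamycin 10 µg/mL and vehicle-only wells; read-out: percent activation relative to tunicamycin reference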
Apaf1 inhib: human Apaf-1 inhibition; reconstituted apoptosome caspase-3 activity, DEVD-Rh110 fluorescence; inhibition, % at 20 µM; AID 489030; hit rate 0.71% among 330,000; O14727; active means inhibition of at least 40% at 20 µM
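Material: reconstituted apoptosome with Apaf-1, cytochrome c, caspase-9, procaspase-3, dATP; medium: pH 7.5 Hepes buffer with CHAPS, BSA, DTT; also added: cytochrome c and DEVD-Rh110 substrate; timing: 30 min plus 50 min, RT; signal: Rh110 fluorescence intensity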
Mdm2 MdmX PPI: human Mdm2/MdmX binding inhibition; O15151+Q00987; SaOS-2 split-luciferase Mdm2/MdmX complementation, luminescence; inhibition, % at 8 µM; hit rate 3% among 330,000;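 active means inhibition of at least 50% at 8 µM in the primary screen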
Target sequence (O15151 whole entry, looked up): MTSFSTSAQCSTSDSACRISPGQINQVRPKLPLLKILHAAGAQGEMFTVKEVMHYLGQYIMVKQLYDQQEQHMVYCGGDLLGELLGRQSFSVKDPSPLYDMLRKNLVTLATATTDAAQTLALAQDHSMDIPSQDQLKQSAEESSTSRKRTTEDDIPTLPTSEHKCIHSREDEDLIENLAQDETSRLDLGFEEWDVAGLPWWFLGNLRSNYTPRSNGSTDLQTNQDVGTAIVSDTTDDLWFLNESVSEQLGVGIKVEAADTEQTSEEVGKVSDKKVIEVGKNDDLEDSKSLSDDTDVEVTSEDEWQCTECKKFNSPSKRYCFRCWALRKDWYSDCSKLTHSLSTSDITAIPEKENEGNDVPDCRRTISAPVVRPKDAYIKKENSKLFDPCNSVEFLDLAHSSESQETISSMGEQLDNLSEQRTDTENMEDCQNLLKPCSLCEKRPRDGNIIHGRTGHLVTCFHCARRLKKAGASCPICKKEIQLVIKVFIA
Target sequence (Q00987 whole entry, looked up): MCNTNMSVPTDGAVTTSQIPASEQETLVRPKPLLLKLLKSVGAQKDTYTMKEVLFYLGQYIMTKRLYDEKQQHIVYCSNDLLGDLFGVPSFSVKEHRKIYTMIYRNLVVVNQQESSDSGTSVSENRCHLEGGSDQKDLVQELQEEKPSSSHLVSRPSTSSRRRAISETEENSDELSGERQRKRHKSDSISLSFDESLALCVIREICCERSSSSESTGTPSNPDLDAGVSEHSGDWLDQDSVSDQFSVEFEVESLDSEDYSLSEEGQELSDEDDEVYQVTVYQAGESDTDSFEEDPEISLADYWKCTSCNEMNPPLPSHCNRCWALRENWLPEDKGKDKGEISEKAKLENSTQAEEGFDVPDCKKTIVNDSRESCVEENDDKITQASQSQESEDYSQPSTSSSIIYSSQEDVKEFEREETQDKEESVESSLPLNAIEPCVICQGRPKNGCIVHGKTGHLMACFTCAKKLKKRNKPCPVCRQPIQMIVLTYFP
UPR CHOP act: apoptotic UPR (CHOP) activation; CHO-CHOP luciferase reporter, luminescence; percent of tunicamycin response over DMSO baseline; activation, % at 10 µM; hit rate 0.34% among 330,000;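 active means at 10 µM dose, activation of 40% or more, normalized to positive control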
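Assay system: CHO cells with stable CHOP pathway luciferase reporter; Buffer or medium: F12 plus 10% serum; Times: 16-18 h cell attachment, then 6 h compound exposure, 37 °C; Signal: luciferase luminescence; Read-out basis: percent activation relative to tunicamycin control; Control set: tunicamycin high control, DMSO low control.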
UPR CHOP confirm: apoptotic UPR (CHOP) activation, confirmed; shares compounds with UPR CHOP act; CHO-CHOP cells, CHOP-luciferase reporter luminescence; percent of tunicamycin response, DMSO as zero; activation, % at 10 µM; hit rate 64% among 1,000; in the data active means activation above about 33%
A number is an active result; ! = not confirmed by another sample. Shown are actives, neighbours in structure and some others; about 4.1% of the full set was active somewhere.

Results for Cc1ccc(/C=C2\C(=O)NC(=S)N(c3cccc(F)c3)C2=O)o1 ?
UBC13 polyUb: inactive; UPR XBP1 act: inactive; Apaf1 inhib: inactive; Mdm2 MdmX PPI: inactive; UPR CHOP act: inactive

What do the screens show for `Cc1ccc(S(=O)(=O)N(C)N=O)cc1`?
UBC13 polyUb: inactive; UPR XBP1 act: inactive; Apaf1 inhib: inactive; Mdm2 MdmX PPI: inactive; UPR CHOP act: inactive

Results for O=C1NC(=S)N(c2ccc(F)cc2)C(=O)/C1=C/c1ccco1 ?
UBC13 polyUb: inconclusive; UPR XBP1 act: inactive; Apaf1 inhib: 70.3; Mdm2 MdmX PPI: inactive; UPR CHOP act: inactive

Results for C[n+]1c2ccccc2nc2ccc(NCCO)cc21 ?
UBC13 polyUb: inactive; UPR XBP1 act: inactive; Apaf1 inhib: 93.9; Mdm2 MdmX PPI: inactive; UPR CHOP act: inactive

How did COCCCNC(=O)c1c(N)n(Cc2ccco2)c2nc3ccccc3nc12 do in these assays?
UBC13 polyUb: inactive; UPR XBP1 act: inactive; Apaf1 inhib: inactive; Mdm2 MdmX PPI: inactive; UPR CHOP act: inactive

How did CCN1C[C@]2(COC)CC[C@H](O)[C@]34C1[C@](O)([C@@H](OC)[C@H]23)[C@@]1(O)C[C@H](OC)[C@H]2C[C@@H]4[C@@H]1[C@H]2OC do in these assays?
UBC13 polyUb: inactive; UPR XBP1 act: inactive; Apaf1 inhib: inactive; Mdm2 MdmX PPI: inactive; UPR CHOP act: inactive

What do the screens show for `Nc1ccccc1C(=O)OCc1ccc([N+](=O)[O-])cc1`?
UBC13 polyUb: inactive; UPR XBP1 act: inactive; Apaf1 inhib: inactive; Mdm2 MdmX PPI: inactive; UPR CHOP act: inactive

Results for CCOc1cc2c(cc1OCC)-n1cccc1C(c1ccc(C(C)C)cc1)NC2 (configuration not stated) ?
UBC13 polyUb: inactive; UPR XBP1 act: inactive; Apaf1 inhib: inactive; Mdm2 MdmX PPI: inactive; UPR CHOP act: inactive

How did Cc1ccsc1/C=C1\C(=O)NC(=S)N(C)C1=O do in these assays?
UBC13 polyUb: inactive; UPR XBP1 act: inactive; Apaf1 inhib: inactive; Mdm2 MdmX PPI: inactive; UPR CHOP act: 175.8

Results for CN1CC[C@@]2(C)c3cc(O)ccc3N(C)C2O1 (some centres not stated) ?
UBC13 polyUb: inactive; UPR XBP1 act: inactive; Apaf1 inhib: 92.4; Mdm2 MdmX PPI: inactive; UPR CHOP act: inactive

What do the screens show for `COc1ccc(N=Cc2c(O)n(-c3ccc(C)cc3)c(=O)[nH]c2=O)cc1`?
UBC13 polyUb: inactive; UPR XBP1 act: inactive; Apaf1 inhib: inactive; Mdm2 MdmX PPI: inactive; UPR CHOP act: inactive

How did C=CCN1C(=O)/C(=C/c2ccc3c(c2)CCCN3CCC)C(=O)NC1=S do in these assays?
UBC13 polyUb: inactive; UPR XBP1 act: inactive; Apaf1 inhib: inactive; Mdm2 MdmX PPI: inactive; UPR CHOP act: 95.0; UPR CHOP confirm: 164.2

How did O=[N+]([O-])c1ccc(-c2ccccc2)c([As](=O)(O)O)c1 do in these assays?
UBC13 polyUb: inactive; UPR XBP1 act: inactive; Apaf1 inhib: inactive; Mdm2 MdmX PPI: inactive; UPR CHOP act: inactive

Results for CCCNC(=O)c1c(N)n(Cc2ccco2)c2nc3ccccc3nc12 ?
UBC13 polyUb: inactive; UPR XBP1 act: inactive; Apaf1 inhib: 40.5; Mdm2 MdmX PPI: inactive; UPR CHOP act: inactive

What do the screens show for `COc1ccc(C=O)cc1`?
UBC13 polyUb: inactive; UPR XBP1 act: inactive; Apaf1 inhib: inactive; Mdm2 MdmX PPI: inactive; UPR CHOP act: inactive

How did COC(=O)C1=C(c2cccc(OC)c2OC)C[C@@H]2CC[C@H]1N2C(=O)NC(C)C do in these assays?
UBC13 polyUb: inactive; UPR XBP1 act: inactive; Apaf1 inhib: inactive; Mdm2 MdmX PPI: inactive; UPR CHOP act: inactive

Results for CCOC(=O)c1c(N)n(CCCOC(=O)c2ccco2)c2nc3ccccc3nc12 ?
UBC13 polyUb: inactive; UPR XBP1 act: inactive; Apaf1 inhib: 43.3; Mdm2 MdmX PPI: inactive; UPR CHOP act: inactive

How did c1ccc(-c2[nH]c[n+](CC3CO3)c2-c2ccccc2)cc1 (configuration not stated) do in these assays?
UBC13 polyUb: inactive; UPR XBP1 act: inactive; Apaf1 inhib: 51.1; Mdm2 MdmX PPI: inactive; UPR CHOP act: inactive

How did CN1CSC(=S)N(C)C1 do in these assays?
UBC13 polyUb: inactive; UPR XBP1 act: inactive; Apaf1 inhib: inactive; Mdm2 MdmX PPI: inactive; UPR CHOP act: 40.3; UPR CHOP confirm: inactive

What do the screens show for `COc1ccc(-n2c(/C=C/c3ccc(O)c(O)c3)nc3ccccc3c2=O)cc1`?
UBC13 polyUb: inactive; UPR XBP1 act: inactive; Apaf1 inhib: inactive; Mdm2 MdmX PPI: inactive; UPR CHOP act: inactive

How did COC(=O)C1C=C2c3cccc4[nH]cc(c34)CC2N(C)C1 (configuration not stated) do in these assays?
UBC13 polyUb: inactive; UPR XBP1 act: inactive; Apaf1 inhib: 55.8; Mdm2 MdmX PPI: inactive; UPR CHOP act: inactive

How did COC(=O)C(O)(c1ccc(N(C)C(=O)c2cccs2)cc1)C(F)(F)F (configuration not stated) do in these assays?
UBC13 polyUb: inactive; UPR XBP1 act: inactive; Apaf1 inhib: inactive; Mdm2 MdmX PPI: inactive; UPR CHOP act: inactive

What do the screens show for `C=CCN1C[C@@H](C)N(C(c2ccc(C(=O)N(CC)CC)cc2)c2cccc(OC)c2)C[C@@H]1C` (some centres not stated)?
UBC13 polyUb: inactive; UPR XBP1 act: inactive; Apaf1 inhib: inactive; Mdm2 MdmX PPI: inactive; UPR CHOP act: inactive

What do the screens show for `CCN1CCN(S(=O)(=O)c2ccc(Cl)c(C(=O)Nc3ccc(C(=O)N(CC)CC)cc3)c2)CC1`?
UBC13 polyUb: inactive; UPR XBP1 act: inactive; Apaf1 inhib: inactive; Mdm2 MdmX PPI: inactive; UPR CHOP act: inactive

Results for COc1ccc(OC)c(N2C(=O)/C(=C/c3ccco3)C(=O)NC2=S)c1 ?
UBC13 polyUb: inconclusive; UPR XBP1 act: inactive; Apaf1 inhib: 72.6; Mdm2 MdmX PPI: inactive; UPR CHOP act: inactive

What do the screens show for `CC(C)C[C@H]1C(=O)N2CCC[C@H]2[C@]2(O)O[C@](NC(=O)[C@@H]3C=C4c5cccc6[nH]cc(c56)C[C@H]4N(C)C3)(C(C)C)C(=O)N12`?
UBC13 polyUb: inactive; UPR XBP1 act: inactive; Apaf1 inhib: 91.1; Mdm2 MdmX PPI: inactive; UPR CHOP act: inactive

How did Nc1cncc(C(=O)O)c1 do in these assays?
UBC13 polyUb: inactive; UPR XBP1 act: inactive; Apaf1 inhib: 40.8!; Mdm2 MdmX PPI: inactive; UPR CHOP act: inactive

What do the screens show for `CCCNC1=C(C)C(=O)C2=C(C1=O)C(COC(N)=O)[C@]1(OC)C3NC3CN21` (some centres not stated)?
UBC13 polyUb: inactive; UPR XBP1 act: inactive; Apaf1 inhib: 56.5; Mdm2 MdmX PPI: inactive; UPR CHOP act: inactive

Results for Nc1c(C(=O)NC2CCCC2)c2nc3ccccc3nc2n1CC1CCCO1 (configuration not stated) ?
UBC13 polyUb: inactive; UPR XBP1 act: inactive; Apaf1 inhib: 94.4; Mdm2 MdmX PPI: inactive; UPR CHOP act: inactive

Results for C[N+]1(C)[C@@H]2CC[C@H]1CC(OC(=O)[C@@H](CO)c1ccccc1)C2 (some centres not stated) ?
UBC13 polyUb: inactive; UPR XBP1 act: inactive; Apaf1 inhib: 70.1; Mdm2 MdmX PPI: inactive; UPR CHOP act: inactive
